# Experimental data reported in ChEMBL document CHEMBL4219124, “Alleviating CYP and hERG liabilities by structure optimization of dihydrofuran-fused tricyclic benzo[d]imidazole series - Potent, selective and orally efficacious microsomal prostaglandin E synthase-1 (mPGES-1) inhibitors: Part-2” (Bioorg Med Chem Lett, 2018).
# What was measured:
# [1] = Metabolic stability in human liver microsomes assessed as parent compound remaining at 1 uM after 60 mins in presence of NADPH by LC-MS/MS analysis; format: ADME, microsome; settings: read-out: Stability
# In short: (§1)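 Compound incubated 60 min at 37 °C with human, rat or guinea pig liver microsomes; percent parent remaining, triplicates.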
# hERG (KCNH2) = hERG (KCNH2) (Homo sapiens, UniProt Q12809); assay: Inhibition of human ERG at 10 uM by patch clamp assay relative to control
# In short: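 hERG current measured by patch clamp with test compound at 10 µM; result given as % inhibition.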
# Prostaglandin E synthase [2] = biological target: T1, Prostaglandin E synthase (Homo sapiens, UniProt O14684); assay: Inhibition of recombinant human mPGES1 expressed in CHO cells assessed as reduction in PGE2 production using PGH2 as substrate incubated for 10 mins followed by substrate addition measured for 1 min; format: cell-based
# T1 sequence (O14684 whole entry): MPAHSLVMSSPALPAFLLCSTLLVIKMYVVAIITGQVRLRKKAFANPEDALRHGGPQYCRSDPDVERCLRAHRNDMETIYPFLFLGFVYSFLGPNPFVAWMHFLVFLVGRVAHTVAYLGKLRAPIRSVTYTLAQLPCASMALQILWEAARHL
# [3] = Metabolic stability in rat liver microsomes assessed as parent compound remaining at 1 uM after 60 mins in presence of NADPH by LC-MS/MS analysis; format: ADME, microsome; settings: read-out: Stability; in short: as §1
# [4] = biological target: T2, Thromboxane-A synthase (Homo sapiens) (UniProt P24557); assay: Inhibition of TXAS (unknown origin) at 10 uM relative to control
# T2 sequence (whole entry): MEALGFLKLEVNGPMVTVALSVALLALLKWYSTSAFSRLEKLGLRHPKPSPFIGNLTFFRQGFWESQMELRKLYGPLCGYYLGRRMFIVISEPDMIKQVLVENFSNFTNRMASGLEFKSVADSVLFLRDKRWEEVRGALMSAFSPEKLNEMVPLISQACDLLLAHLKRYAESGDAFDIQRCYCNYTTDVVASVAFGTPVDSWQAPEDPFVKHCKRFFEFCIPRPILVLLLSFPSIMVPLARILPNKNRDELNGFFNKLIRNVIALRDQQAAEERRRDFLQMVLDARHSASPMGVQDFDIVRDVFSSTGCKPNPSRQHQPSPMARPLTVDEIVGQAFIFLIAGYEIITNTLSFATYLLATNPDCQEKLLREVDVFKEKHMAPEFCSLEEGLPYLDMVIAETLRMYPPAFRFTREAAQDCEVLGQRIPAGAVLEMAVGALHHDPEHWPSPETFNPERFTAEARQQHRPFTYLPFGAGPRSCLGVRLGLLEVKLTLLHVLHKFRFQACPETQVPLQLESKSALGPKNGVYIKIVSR
# In short: (§2)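 Selectivity panel against other prostanoid-pathway enzymes. % inhibition values are means of at least two experiments, each in duplicate.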
# [5] = Protein binding in guinea pig plasma at 10 uM after 5 hrs by equilibrium dialysis based LC-MS/MS analysis; format: ADME, cell-free, Cavia porcellus; settings: read-out: PPB (converted)
# In short: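 Equilibrium dialysis at 10 μM compound; result expressed as percent bound.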
# CYP3A4 = CYP3A4 (Homo sapiens, UniProt P08684); assay: Inhibition of CYP3A4 in human liver microsomes at 10 uM after 20 mins in presence of NADPH by LC-MS/MS analysis; format: ADME
# In short: (§3)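 Percent inhibition of each CYP isoform by test compound at 10 µM, compared with a no-inhibitor control. Run in triplicate.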
# CYP2C9 = CYP2C9 (Homo sapiens, UniProt P11712); assay: Inhibition of CYP2C9 in human liver microsomes at 10 uM after 20 mins in presence of NADPH by LC-MS/MS analysis; format: ADME; in short: as §3
# Prostaglandin E synthase [6] = biological target: T1, Prostaglandin E synthase; assay: Inhibition of mPGES1 in human whole blood assessed as reduction in LPS-induced PGE2 production measured after 20 to 24 hrs
# CYP2D6 = CYP2D6 (Homo sapiens, UniProt P10635); assay: Inhibition of CYP2D6 in human liver microsomes at 10 uM after 20 mins in presence of NADPH by LC-MS/MS analysis; format: ADME; settings: liver microsomes; in short: as §3
# [7] = biological target: T3, Prostaglandin E synthase 3 (Homo sapiens) (UniProt Q15185); assay: Inhibition of cPGES in human U937 cells assessed as decrease in PGE2 production at 10 uM using arachidonic acid as substrate relative to control; format: cell-based; in short: as §2
# T3 sequence (whole entry): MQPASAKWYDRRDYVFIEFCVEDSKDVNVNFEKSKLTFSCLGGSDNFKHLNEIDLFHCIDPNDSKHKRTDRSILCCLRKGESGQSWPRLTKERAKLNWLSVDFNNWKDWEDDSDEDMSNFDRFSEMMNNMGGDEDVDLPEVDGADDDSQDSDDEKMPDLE
# [8] = biological target: Prostaglandin E synthase 2 (Homo sapiens) (UniProt Q9H7Z7); assay: Inhibition of mPGES2 in A23187-stimulated human THP1 cells assessed as decrease in PGE2 production at 10 uM using arachidonic acid as substrate relative to control; in short: as §2
# CYP1A2 = biological target: T4, CYP1A2 (Homo sapiens, UniProt P05177); assay: Inhibition of CYP1A2 in human liver microsomes at 10 uM after 20 mins in presence of NADPH by LC-MS/MS analysis; format: ADME; in short: as §3
# T4 sequence (P05177 whole entry): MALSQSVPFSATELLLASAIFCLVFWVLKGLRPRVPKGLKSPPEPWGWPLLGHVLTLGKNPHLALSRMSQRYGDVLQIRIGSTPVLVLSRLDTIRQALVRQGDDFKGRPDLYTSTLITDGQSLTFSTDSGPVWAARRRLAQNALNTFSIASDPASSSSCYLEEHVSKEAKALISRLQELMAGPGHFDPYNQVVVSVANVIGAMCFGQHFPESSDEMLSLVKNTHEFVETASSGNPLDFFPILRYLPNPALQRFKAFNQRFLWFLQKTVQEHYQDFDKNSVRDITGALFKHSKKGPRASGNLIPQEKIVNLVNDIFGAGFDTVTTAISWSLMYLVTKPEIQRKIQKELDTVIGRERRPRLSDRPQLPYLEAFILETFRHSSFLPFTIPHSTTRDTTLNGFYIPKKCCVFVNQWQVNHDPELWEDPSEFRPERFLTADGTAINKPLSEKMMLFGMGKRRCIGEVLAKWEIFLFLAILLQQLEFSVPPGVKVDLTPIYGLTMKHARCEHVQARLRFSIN
# [9] = Inhibition of guinea pig mPGES1 expressed in CHO cells assessed as reduction in PGE2 production using PGH2 as substrate incubated for 10 mins followed by substrate addition measured for 1 min; set-up: species or system Cavia porcellus
# In short: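 Guinea pig mPGES-1 enzyme assay, run the same way as the human enzyme assay. IC50 for inhibition of PGE2 formation, read from curves built on at least two experiments, each in duplicate.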
# [10] = Inhibition of mPGES1 in guinea pig whole blood assessed as reduction in LPS-induced PGE2 production measured after 20 to 24 hrs; settings: Cavia porcellus
# In short: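 Guinea pig whole blood stimulated with LPS. […] At least two experiments, each in duplicate.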
# [11] = Inhibition of human U937 cells-derived COX1 assessed as decrease in PGE2 production at 10 uM using arachidonic acid as substrate preincubated for 15 mins prior to substrate addition for 5 mins relative to control; settings: COX1 derived from U937 cells, probe arachidonic acid; in short: as §2
# Chain of CYP3A4 (P08684 whole entry, canonical isoform): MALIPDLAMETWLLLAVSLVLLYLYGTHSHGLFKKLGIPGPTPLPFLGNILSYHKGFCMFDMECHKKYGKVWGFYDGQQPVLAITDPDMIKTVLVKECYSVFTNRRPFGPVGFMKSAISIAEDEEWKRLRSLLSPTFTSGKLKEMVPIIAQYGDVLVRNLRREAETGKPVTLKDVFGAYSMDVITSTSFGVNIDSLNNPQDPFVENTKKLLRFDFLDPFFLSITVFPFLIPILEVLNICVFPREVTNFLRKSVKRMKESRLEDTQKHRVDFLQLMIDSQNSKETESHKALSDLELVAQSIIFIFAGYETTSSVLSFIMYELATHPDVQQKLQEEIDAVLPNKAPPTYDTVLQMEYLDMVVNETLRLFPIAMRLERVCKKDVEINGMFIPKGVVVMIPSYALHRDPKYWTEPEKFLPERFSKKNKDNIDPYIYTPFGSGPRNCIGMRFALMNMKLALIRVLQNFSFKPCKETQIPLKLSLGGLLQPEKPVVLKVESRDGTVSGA
# Chain of CYP2D6 (P10635 whole entry): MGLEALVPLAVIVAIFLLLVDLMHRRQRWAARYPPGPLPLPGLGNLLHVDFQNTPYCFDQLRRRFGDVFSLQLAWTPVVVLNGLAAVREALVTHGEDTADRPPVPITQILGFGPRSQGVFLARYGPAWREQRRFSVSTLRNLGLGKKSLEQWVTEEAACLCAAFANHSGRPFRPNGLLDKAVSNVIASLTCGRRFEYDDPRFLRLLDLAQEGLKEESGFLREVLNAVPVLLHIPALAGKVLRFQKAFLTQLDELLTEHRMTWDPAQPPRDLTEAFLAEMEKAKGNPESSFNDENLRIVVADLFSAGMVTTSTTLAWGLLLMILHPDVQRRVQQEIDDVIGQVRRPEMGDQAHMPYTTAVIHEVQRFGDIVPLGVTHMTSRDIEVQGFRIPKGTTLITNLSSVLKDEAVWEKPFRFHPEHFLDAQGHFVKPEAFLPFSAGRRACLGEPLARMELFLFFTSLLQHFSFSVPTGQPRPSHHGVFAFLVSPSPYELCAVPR
# Chain of hERG (KCNH2) (Q12809 whole entry): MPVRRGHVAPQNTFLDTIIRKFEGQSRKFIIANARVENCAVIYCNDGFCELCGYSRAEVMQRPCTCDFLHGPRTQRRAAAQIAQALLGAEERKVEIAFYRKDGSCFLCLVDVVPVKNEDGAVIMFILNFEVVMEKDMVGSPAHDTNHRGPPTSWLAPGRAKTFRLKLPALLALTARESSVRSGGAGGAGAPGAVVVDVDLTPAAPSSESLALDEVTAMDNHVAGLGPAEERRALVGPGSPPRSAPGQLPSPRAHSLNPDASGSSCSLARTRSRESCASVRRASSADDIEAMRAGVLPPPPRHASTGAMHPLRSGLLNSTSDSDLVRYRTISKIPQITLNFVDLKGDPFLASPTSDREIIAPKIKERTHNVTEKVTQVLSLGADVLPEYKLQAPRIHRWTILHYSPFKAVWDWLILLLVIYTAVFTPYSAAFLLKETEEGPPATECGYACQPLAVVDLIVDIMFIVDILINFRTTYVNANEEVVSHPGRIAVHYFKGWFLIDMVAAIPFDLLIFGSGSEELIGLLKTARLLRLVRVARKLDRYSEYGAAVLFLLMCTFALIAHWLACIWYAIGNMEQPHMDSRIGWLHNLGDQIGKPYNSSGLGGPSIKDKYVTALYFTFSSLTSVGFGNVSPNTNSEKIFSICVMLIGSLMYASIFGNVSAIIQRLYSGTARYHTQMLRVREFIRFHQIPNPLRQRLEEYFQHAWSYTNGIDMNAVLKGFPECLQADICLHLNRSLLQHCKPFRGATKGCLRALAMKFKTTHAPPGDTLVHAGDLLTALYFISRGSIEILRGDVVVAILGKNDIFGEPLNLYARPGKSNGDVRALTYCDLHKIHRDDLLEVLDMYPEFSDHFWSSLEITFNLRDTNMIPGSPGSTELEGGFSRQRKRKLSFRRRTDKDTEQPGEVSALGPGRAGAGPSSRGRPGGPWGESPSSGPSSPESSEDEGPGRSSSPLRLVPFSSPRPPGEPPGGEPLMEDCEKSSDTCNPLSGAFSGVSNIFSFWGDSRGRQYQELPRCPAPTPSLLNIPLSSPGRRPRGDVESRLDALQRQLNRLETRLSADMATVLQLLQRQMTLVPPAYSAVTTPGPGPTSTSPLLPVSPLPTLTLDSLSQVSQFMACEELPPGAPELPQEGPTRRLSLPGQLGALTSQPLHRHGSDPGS
# Chain of CYP2C9 (P11712 whole entry): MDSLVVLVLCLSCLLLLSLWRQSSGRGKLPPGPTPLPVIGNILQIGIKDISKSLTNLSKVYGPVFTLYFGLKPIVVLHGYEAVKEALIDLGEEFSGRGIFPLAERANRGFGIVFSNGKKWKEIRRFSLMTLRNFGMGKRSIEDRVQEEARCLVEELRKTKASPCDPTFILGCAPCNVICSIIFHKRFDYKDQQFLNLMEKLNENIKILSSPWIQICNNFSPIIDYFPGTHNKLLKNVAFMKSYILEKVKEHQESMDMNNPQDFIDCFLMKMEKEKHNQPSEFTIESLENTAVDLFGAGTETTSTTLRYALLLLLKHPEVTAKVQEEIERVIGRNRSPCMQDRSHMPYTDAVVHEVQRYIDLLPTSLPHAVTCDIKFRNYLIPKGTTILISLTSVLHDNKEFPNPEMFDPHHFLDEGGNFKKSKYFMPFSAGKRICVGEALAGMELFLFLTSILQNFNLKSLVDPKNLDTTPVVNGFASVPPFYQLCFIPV
# Chain of Prostaglandin E synthase 2 (Homo sapiens) (Q9H7Z7 whole entry): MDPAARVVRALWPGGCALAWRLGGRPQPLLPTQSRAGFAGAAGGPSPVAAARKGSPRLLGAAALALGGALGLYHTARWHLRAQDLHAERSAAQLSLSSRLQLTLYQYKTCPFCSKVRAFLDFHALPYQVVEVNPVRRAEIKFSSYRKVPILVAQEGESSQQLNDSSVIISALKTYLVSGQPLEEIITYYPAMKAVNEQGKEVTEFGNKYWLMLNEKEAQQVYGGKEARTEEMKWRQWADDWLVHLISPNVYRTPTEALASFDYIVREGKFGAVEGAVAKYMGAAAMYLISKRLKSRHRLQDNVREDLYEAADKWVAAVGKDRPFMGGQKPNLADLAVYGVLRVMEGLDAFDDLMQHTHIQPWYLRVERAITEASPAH
SMILES,"remaining at 1 h, 1 µM [1] [%]",IC50 (Prostaglandin E synthase [2]) [nM],"remaining at 1 h, 1 µM [3] [%]",inhibition [4] [%],"fraction unbound at 5 h, 10 µM [5]","inhibition at 20 min, 10 µM (CYP3A4) [%]","inhibition at 20 min, 10 µM (CYP2C9) [%]",IC50 (Prostaglandin E synthase [6]) [nM],"inhibition at 20 min, 10 µM (CYP2D6) [%]",inhibition [7] [%],inhibition [8] [%],"inhibition at 20 min, 10 µM (CYP1A2) [%]",IC50 [9] [nM],IC50 [10] [nM],"inhibition at 5 min, 10 µM [11] [%]",inhibition at 10 µM (hERG (KCNH2)) [%]
CC1(C)Cc2c(c(C(=O)Nc3ccc(C(F)(F)F)cn3)cc3nc(Nc4c(Cl)cccc4Cl)[nH]c23)O1,91,8.4,88,1.3,0.0016,40,56,261,9,0,7.8,4,12,259,7.8,5.4
Cc1cccc(Cl)c1Nc1nc2cc(C(=O)Nc3cc(C(F)F)ccc3F)c3c(c2[nH]1)CC(C)(C)O3,83,10,87,17.2,0.0158,16,28,162,14,11,3.8,28,46,222,38.2,11.8

# The next molecules have a lower IC50 (Prostaglandin E synthase [2]) than those just listed; values first:
"remaining at 1 h, 1 µM [1] [%]",IC50 (Prostaglandin E synthase [2]) [nM],"remaining at 1 h, 1 µM [3] [%]",inhibition [4] [%],"fraction unbound at 5 h, 10 µM [5]","inhibition at 20 min, 10 µM (CYP3A4) [%]","inhibition at 20 min, 10 µM (CYP2C9) [%]",IC50 (Prostaglandin E synthase [6]) [nM],"inhibition at 20 min, 10 µM (CYP2D6) [%]",inhibition [7] [%],inhibition [8] [%],"inhibition at 20 min, 10 µM (CYP1A2) [%]",IC50 [9] [nM],IC50 [10] [nM],"inhibition at 5 min, 10 µM [11] [%]",SMILES,inhibition at 10 µM (hERG (KCNH2)) [%]
100,3.3,97,0.87,0.0004,-4,15,222,-2,21.1,23.5,24,19,340,14.6,Cc1cccc(Cl)c1Nc1nc2cc(C(=O)Nc3cc(C(F)(F)F)ccc3F)c3c(c2[nH]1)CC(C)(C)O3,12.3
100,5,91,25.5,0.0136,46,48,208,19,0,11.6,-6,24,465,8.27,CC1(C)Cc2c(c(C(=O)Nc3ccc(F)c(C(F)(F)F)c3)cc3nc(Nc4c(F)cccc4Cl)[nH]c23)O1,3.8
98,5.7,89,22.1,0.0028,8,19,405,29,24,7.9,5,4.3,188,19.7,Cn1c(Nc2c(F)cccc2Cl)nc2cc(C(=O)Nc3cccc(C(F)(F)F)c3)c3c(c21)CC(C)(C)O3,26.5
89,3,96,4.6,0.0035,2,35,256,12,4.2,13.5,22,14,204,14.7,CC1(C)Cc2c(c(C(=O)Nc3cc(C(F)(F)F)ccc3F)cc3nc(Nc4c(F)cccc4Cl)[nH]c23)O1,5.8
